Measurements as given in ChEMBL document CHEMBL1165897, “Design, synthesis, characterization, and antibacterial activity of {5-chloro-2-[(3-substitutedphenyl-1,2,4-oxadiazol-5-yl)-methoxy]-phenyl}-(phenyl)-methanones” (2010).
≈ marks a conversion by molar mass, not a printed value.

Legend:
Bacillus subtilis [1] = assay: Antibacterial activity against Bacillus subtilis NCIM 2063; ATCC 6633 at […] after 24 hrs by agar cup plate method; format: functional, NCIM 2063; ATCC6633; conditions: ATCC6633, 24 h, read-out: IZ
How it was run: (§1)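 Agar cup plate diffusion: test compounds at 100 µg/mL in 20% water in DMSO placed in bores cut in agar plates seeded with each organism, alongside standard drugs; incubated 37 °C for 24 h, then zone of inhibition around the bore measured. Values are the average of three experiments.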

Escherichia coli [2] = assay: Antibacterial activity against Escherichia coli NCIM 2065; ATCC 8739 at […] after 24 hrs by agar cup plate method; format: functional; conditions: ATCC 8739, 24 h, read-out: IZ; how it was run: as §1
Staphylococcus aureus [3] = assay: Antibacterial activity against Staphylococcus aureus NCIM 2079; ATCC 6538P at […] after 24 hrs by agar cup plate method; format: functional, NCIM 2079; ATCC6538P; parameters: dose or concentration left out as unconfirmed; conditions: ATCC6538P, read-out: IZ
Klebsiella pneumoniae = assay: Antibacterial activity against Klebsiella pneumoniae NCIM 2957; ATCC 11298 after 24 hrs by microtitration method; format: functional; conditions: ATCC 11298, 24 h
How it was run: (§2)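 Microtitration assay using the same isolates as the cup plate test; MIC taken as the lowest concentration of test sample or antibiotic giving no visible growth.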

Bacillus subtilis [4] = assay: Antibacterial activity against Bacillus subtilis NCIM 2063; ATCC 6633 after 24 hrs by microtitration method; format: functional, NCIM 2063; ATCC6633; conditions: ATCC6633, 24 h; how it was run: as §2
Escherichia coli [5] = assay: Antibacterial activity against Escherichia coli NCIM 2065; ATCC 8739 after 24 hrs by microtitration method; format: functional; conditions: ATCC 8739, 24 h; how it was run: as §2
Staphylococcus aureus [6] = assay: Antibacterial activity against Staphylococcus aureus NCIM 2079; ATCC 6538P after 24 hrs by microtitration method; format: functional; conditions: ATCC6538P; how it was run: as §2

SMILES	MIC (Klebsiella pneumoniae) [µg/mL]	MIC (Bacillus subtilis [4]) [µg/mL]	MIC (Escherichia coli [5]) [µg/mL]	MIC (Staphylococcus aureus [6]) [µg/mL]	zone of inhibition at 100000 µg/mL (Bacillus subtilis [1]) [mm]	zone of inhibition at 100000 µg/mL (Escherichia coli [2]) [mm]	zone of inhibition (Staphylococcus aureus [3]) [mm]
O=C(c1ccccc1)c1cc(Cl)ccc1OCc1nc(-c2ccccc2)no1	62 (≈ 159 µM)	41 (≈ 105 µM)	64.2 (≈ 164 µM)	68 (≈ 174 µM)	14	10	9
O=C(c1ccccc1)c1cc(Cl)ccc1OCc1nc(-c2ccc(F)c(Cl)c2)no1	39.6 (≈ 89.3 µM)	29.8 (≈ 67.2 µM)	30.8 (≈ 69.5 µM)	30.6 (≈ 69 µM)	19	16	17
Cc1cc(-c2noc(COc3ccc(Cl)cc3C(=O)c3ccccc3)n2)ccc1F	30 (≈ 70.9 µM)	30.6 (≈ 72.4 µM)	29.6 (≈ 70 µM)	40 (≈ 94.6 µM)	17	20	15
COc1cc(-c2noc(COc3ccc(Cl)cc3C(=O)c3ccccc3)n2)ccc1F	30.8 (≈ 70.2 µM)	29.8 (≈ 67.9 µM)	30.6 (≈ 69.7 µM)	30 (≈ 68.4 µM)	19	17	18
CC1(C)S[C@@H]2[C@H](NC(=O)[C@H](N)c3ccccc3)C(=O)N2[C@H]1C(=O)O [AMPICILLIN]	4 (≈ 11.4 µM)	3.28 (≈ 9.39 µM)	3.88 (≈ 11.1 µM)	3.36 (≈ 9.62 µM)	32	30	31
Cc1cc(F)c(-c2noc(COc3ccc(Cl)cc3C(=O)c3ccccc3)n2)cc1F	30.6 (≈ 69.4 µM)	21.5 (≈ 48.8 µM)	29.8 (≈ 67.6 µM)	22.4 (≈ 50.8 µM)	27	19	25

The next lines start with results.

MIC (Klebsiella pneumoniae) [µg/mL]	MIC (Bacillus subtilis [4]) [µg/mL]	MIC (Escherichia coli [5]) [µg/mL]	MIC (Staphylococcus aureus [6]) [µg/mL]	SMILES	zone of inhibition at 100000 µg/mL (Bacillus subtilis [1]) [mm]	zone of inhibition at 100000 µg/mL (Escherichia coli [2]) [mm]	zone of inhibition (Staphylococcus aureus [3]) [mm]
40 (≈ 92 µM)	42.2 (≈ 97 µM)	59.4 (≈ 137 µM)	29.8 (≈ 68.5 µM)	CCOc1ccc(-c2noc(COc3ccc(Cl)cc3C(=O)c3ccccc3)n2)cc1	13	11	19
62 (≈ 143 µM)	40.6 (≈ 93.8 µM)	60.8 (≈ 140 µM)	39.6 (≈ 91.5 µM)	CC(C)c1ccc(-c2noc(COc3ccc(Cl)cc3C(=O)c3ccccc3)n2)cc1	14	11	15
42 (≈ 103 µM)	39.6 (≈ 96.9 µM)	30.8 (≈ 75.3 µM)	40.6 (≈ 99.3 µM)	O=C(c1ccccc1)c1cc(Cl)ccc1OCc1nc(-c2ccc(F)cc2)no1	15	16	14
46 (≈ 89 µM)	30.8 (≈ 59.6 µM)	62.2 (≈ 120 µM)	41.6 (≈ 80.5 µM)	O=C(c1ccccc1)c1cc(Cl)ccc1OCc1nc(-c2ccc(I)cc2)no1	16	10	13
